Here are results for two compounds from publication PMC12152739 (Chemical Science, 2025).

In brackets after ≈: the same amount, converted by molar mass. Where two headings read alike, the source gives them in different places.

The target in assay [1] is T1, NDM-1 (Klebsiella pneumoniae, UniProt C7C422). Put plainly: Steady-state hydrolysis kinetics and UV difference spectra with purified NDM-1. In kind it is biochemical. The settings on record: for hydrolysis monitored by UV difference spectroscopy: NDM-1, 200 : 1 S : E ratio, 220 nm to 300 nm; for K M: substrate hydrolysis by NDM-1, 30 °C, 10 mM HEPES, 200 mM NaCl pH 7.5, 20 μM ZnSO4.

Assay [2] has as its target T2, IMP-1 (Serratia marcescens, UniProt P52699). Put plainly: Steady-state hydrolysis kinetics and UV difference spectra with purified IMP-1. In kind it is biochemical. As to conditions: for hydrolysis monitored by UV difference spectroscopy: IMP-1, 200 : 1 S : E ratio, 220 nm to 300 nm.
Assay [3] addresses T3, NDM-5 (Klebsiella pneumoniae, UniProt C7C422, M154L/V88L). The settings on record: CAZ hydrolysis by NDM-5; cited from earlier work.
The target of assay [4] is T4, VIM-2 (Escherichia coli, UniProt Q5U7L7). The settings on record: CAZ hydrolysis by VIM-2, cited from earlier work.
Assay [5] has as its target T2, IMP-1. The settings on record: CAZ hydrolysis by IMP-1; cited from earlier work.
For assay [6], the target named is T4, VIM-2. As to the kind of experiment: Steady-state hydrolysis kinetics and UV difference spectra with purified VIM-2. The settings on record: for hydrolysis monitored by UV difference spectroscopy: VIM-2, 200 : 1 S : E ratio, 220 nm to 300 nm.
Assay [7] has as its target T3, NDM-5. Put plainly: Steady-state hydrolysis kinetics with purified NDM-5. As to conditions: FDC hydrolysis by NDM-5, 30 °C, pH 7.5. In kind it is biochemical. The essentials: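 Purified enzyme in 10 mM HEPES, 200 mM NaCl pH 7.5 with 20 μM ZnSO4, at 30 °C. Initial velocities of substrate hydrolysis followed at 259 nm, Δε259 = −9430 M−1 cm−1, 0.1 cm path cuvette. kcat and KM derived from these initial-rate measurements.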

Assay [8] concerns the target T1, NDM-1. Put plainly: Inhibition of nitrocefin hydrolysis by NDM-1. In kind it is biochemical. The settings on record: 2 nM NDM-1, 5 min preincubation at 30 °C, 50 μM nitrocefin. The essentials: (§1)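 Recombinant MBL lacking its signal peptide, made in E. coli BL21(DE3) as His-tagged protein, Ni-affinity purified and TEV-cleaved (>95% pure). 2 nM enzyme preincubated 5 min at 30 °C with varied test compound, or its NDM-1 hydrolysis product, or none. Buffer: 10 mM HEPES, 200 mM NaCl pH 7.5, 20 μM ZnSO4. Nitrocefin 50 μM final; initial rates at 495 nm over 300 s. IC50 curves fitted; triplicate.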

Assay [9] addresses T4, VIM-2. As to the kind of experiment: Inhibition of nitrocefin hydrolysis by VIM-2. In kind it is biochemical. As to conditions: 2 nM VIM-2, 5 min preincubation at 30 °C, 50 μM nitrocefin. The essentials:
as §1

Assay [10] has as its target T2, IMP-1. Put plainly: Inhibition of nitrocefin hydrolysis by IMP-1. In kind it is biochemical. The settings on record: 2 nM IMP-1, 5 min preincubation at 30 °C, 50 μM nitrocefin. In a few lines:
as §1

Assay [11] concerns E. coli DH10B cells harboring the pMBLe blaNDM-1 plasmid. Put plainly: Broth microdilution MIC in ID-CAMHB, E. coli producing NDM-1. In kind it is cell-based. In a few lines:
(§2)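 Broth microdilution per CLSI in iron-depleted cation-adjusted Mueller–Hinton broth. DH10B carries the MBL gene on pMBLe with its native signal peptide under an IPTG-inducible promoter; inoculum in broth with 0–200 μM IPTG, final 5 × 10^5 CFU mL−1. Incubation 37 °C, 18 h; mode of three independent experiments. Enzyme levels by anti-strep-tag II immunoblot of drug-free growth wells, DnaK loading control.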

For assay [12], the system named is E. coli DH10B cells harboring the pMBLe blaIMP-1 plasmid. Put plainly: Broth microdilution MIC in ID-CAMHB, E. coli producing IMP-1. In kind it is cell-based. The settings on record: Escherichia coli, higher levels of IMP-1 (IPTG-induced). In a few lines:
as §2
For orientation: Dilution methods test growth across graded concentrations, often in twofold steps.

For a further assay, the system named is E. coli (blaNDM-5). As to conditions: clinical E. coli before ten-fold increase in blaNDM-5 copy number; cited from earlier work.

In general, MIC refers to the lowest concentration that inhibits growth of the organism.

As to `CC(C)(O/N=C(\C(=O)N[C@@H]1C(=O)N2C(C(=O)[O-])=C(C[n+]3ccccc3)CS[C@H]12)c1csc(N)n1)C(=O)O` [CAZ, ceftazidime], the “hydrolysis monitored by UV difference spectroscopy” value at NDM-1 [1], at IMP-1 [2] and at VIM-2 [6] was “can turnover” throughout. Besides, the “K M” value is 45 ± 12 µM at NDM-1 [1], 86 ± 11 µM on NDM-5 [3], 72 µM at VIM-2 [4] (standard deviations <10%) and 44 ± 3 µM on IMP-1 [5]. For the same compound, the k cat on NDM-5 [3] was 15 s⁻¹; at VIM-2 [4] (standard deviations <10%), 3.6 s⁻¹; on IMP-1 [5], 8 ± 1 s⁻¹. In addition, the figures for the “k cat /K M” value at NDM-5 [3], at VIM-2 [4] and at IMP-1 [5] were 180000 M⁻¹ s⁻¹, 50000 M⁻¹ s⁻¹ and 180000 M⁻¹ s⁻¹, respectively.

`CC(C)(O/N=C(\C(=O)N[C@@H]1C(=O)N2C(C(=O)[O-])=C(C[N+]3(CCNC(=O)c4ccc(O)c(O)c4Cl)CCCC3)CS[C@H]12)c1csc(N)n1)C(=O)O` [FDC, cefiderocol]: the “hydrolysis monitored by UV difference spectroscopy” value on NDM-1 [1] is listed as “efficiently hydrolyzes”; on IMP-1 [2], “negligible activity”; on VIM-2 [6] it was “negligible activity”. For the same compound, the “K M” value on NDM-1 [1] is 443 ± 59 µM; at NDM-5 [7], 405 ± 40 µM; at IMP-1 [2] (FDC hydrolysis by IMP-1, 30 °C, pH 7.5), 300 ± 120 µM; at VIM-2 [6] (FDC hydrolysis by VIM-2, 30 °C, pH 7.5), 250 ± 80 µM. Moreover, the k cat at NDM-5 [7] turned out to be 75 ± 3 s⁻¹. Also, the “inhibition of nitrocefin hydrolysis activity” value against NDM-1 [8] was “largely unperturbed”; on VIM-2 [9] it was “inhibited”; against IMP-1 [10], “inhibited”. For the same compound, the “increase in MIC values” in assay [11] (E. coli laboratory strain, NDM-1 overproduction vs basal level) was determined as 16 fold. Further, the MIC was 0.5 µg/mL (≈ 0.665 µM) in assay [11] (Escherichia coli, ID-CAMHB, higher levels of NDM-1 (IPTG-induced)); 0.06 µg/mL (≈ 0.0798 µM) in [12]; 2 µg/mL (≈ 2.66 µM) in the assay on E. coli (blaNDM-5).
